Screens from PubChem.
Shown are actives, neighbours in structure and some others; about 2.1% of the full set was active somewhere.
APJ antag = antagonists of human apelin receptor APJ, primary screen, CHO-K1 cells, beta-arrestin complementation, luminescence | AID 2521, 2010 | P35414 | inhibition, % at 20 µM | 330,000 compounds, 0.32% hits;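 active = inhibition above about 40% at 20 µM, limit read from the data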;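 note: cells challenged with 10 nM apelin-13 agonist together with compound; plate controls were apelin-13 plus DMSO wells for no effect and DMSO wells lacking apelin-13 for full effect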
CCR6 antag = CCR6 receptor antagonists, primary screen, cell-based, CHO-K1, luminescence, beta-arrestin, uHTS. CHO-K1 CCR6 PathHunter beta-arrestin, CCL20-stimulated. inhibition, % at 20 µM. 340,000 compounds, 0.49% hits. AID 493098, 2011;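 active = compounds whose inhibition of the agonist-driven luminescence signal at 20 µM reaches about 50%, limit read from the data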;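 note: cells stimulated with CCL20 at 14 nM final; plate controls were DMSO with CCL20 for no effect and DMSO without agonist for full effect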
APJ agonist = agonists of human apelin receptor APJ, primary screen, CHO-K1 cells, PathHunter beta-arrestin, luminescence; 0% DMSO wells, 100% apelin; P35414; 330,000 compounds, 0.11% hits; activation, % at 20 µM;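 active = activation more than six SD over the plate average, tested at 20 µM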;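 note: 0% = DMSO alone and 100% = apelin-13 at 10 nM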
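Test system: CHO-K1 APJ beta-arrestin complementation cell line | Compound: Single test compound dose, 20 µM final, 1% DMSO | Incubation: Compound 90 min 25 °C, reagent 1 h | Measured by: beta-gal luminescence | Read-out basis: APJ–arrestin association signal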
m5-HT2A agonist = mouse Htr2a agonists via beta-arrestin recruitment, primary screen, cell-based, luminescence | 5-hydroxytryptamine receptor 2A (Mus musculus), P35363 | CHO-K1 mHTR2A beta-arrestin complementation; percent of 30 µM serotonin response | activation, % at 7.6 µM | 360,000 compounds, 0.66% hits | AID 624169, 2012;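 active = activation above a run cutoff, the mean activation of all tested compounds plus 3 SD, cut at about 14% in these data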;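 note: 0% = plate median of compound wells and 100% = 30 µM serotonin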
Target sequence (P35363 whole entry, looked up): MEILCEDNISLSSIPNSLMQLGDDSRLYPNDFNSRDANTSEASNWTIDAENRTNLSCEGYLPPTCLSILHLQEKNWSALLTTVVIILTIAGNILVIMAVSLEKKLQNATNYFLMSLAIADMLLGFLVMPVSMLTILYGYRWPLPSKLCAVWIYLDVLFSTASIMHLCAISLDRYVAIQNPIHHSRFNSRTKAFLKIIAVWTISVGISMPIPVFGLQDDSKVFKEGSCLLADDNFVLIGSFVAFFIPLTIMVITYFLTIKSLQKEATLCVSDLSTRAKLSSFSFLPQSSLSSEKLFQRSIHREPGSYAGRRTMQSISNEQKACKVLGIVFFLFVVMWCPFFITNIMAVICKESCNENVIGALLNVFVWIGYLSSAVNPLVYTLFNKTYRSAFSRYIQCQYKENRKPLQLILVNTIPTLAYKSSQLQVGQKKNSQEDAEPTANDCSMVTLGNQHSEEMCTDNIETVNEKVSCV
CXCR6 inh = CXCR6 receptor inhibitors, primary screen, cell-based, beta-arrestin, luminescence, CHO-K1 PathHunter, 1536-well. inhibition, % at 20 µM. AID 602244, 2012. 360,000 compounds, 0.36% hits. C-X-C chemokine receptor type 6 (Homo sapiens), O00574; in the data active = inhibition above about 34%, passing the limit was not always enough;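 note: antagonist mode with CXCL16 agonist at 10 nM final; 0% = 10 nM CXCL16 with DMSO and 100% = unstimulated wells without agonist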
EBI2 block = EBI2 receptor antagonists, beta-arrestin recruitment, primary screen, cell-based, luminescence, 7a,25-OHC stimulation, uHTS; 7a,25-OHC stimulated; G-protein coupled receptor 183 (Homo sapiens), P32249; 360,000 compounds, 0.81% hits; inhibition, % at 5 µM; in the data active = inhibition above about 38%;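 note: enzyme fragment complementation signal reports receptor beta-arrestin coupling in cells; 0% = agonist plus DMSO wells and 100% = wells without agonist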
EBI2 antag conf = EBI2 antagonist hit retest, beta-arrestin, confirmation, cell-based, single concentration, luminescence, 7a,25-OHC stimulation | shares compounds with EBI2 block | 7a,25-OHC antagonism | inhibition, % at 5 µM | 2,400 compounds, 29% hits;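 active = inhibition of at least 50%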
EBI2 agonist = EBI2 agonist activity of antagonist hits, confirmation, counter-screen for EBI2 antagonist project, cell-based, single concentration, agonist mode, luminescence; activation, % at 5 µM; 2,400 tested, under 10 active; shares compounds with EBI2 block; EBI2-expressing cells, 60 min; 0% vehicle, 100% 7α,25-dihydroxycholesterol control; AID 652000, 2013;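 active = activation of at least 50%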
bGal cs = E. coli beta-galactosidase enzyme inhibition, confirmation, counter-screen for EBI2 antagonist project, biochemical, luminescence, single concentration | shares compounds with EBI2 block | purified beta-galactosidase, luminescent Galacton Star, 15 min | inhibition, % at 5 µM | 2,400 compounds, 1% hits | AID 652176, 2013;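 active = replicate-average signal at least 3 plate SD below neutral wells, shown as high inhibition, flagging enzyme-inhibiting false positives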;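 note: 0% = DMSO wells with enzyme and 100% = wells lacking enzyme; higher means stronger loss of beta-gal luminescence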
Starred values were filed as active, the others as inactive; / = not tested or not shown.

SMILES | APJ antag | CCR6 antag | APJ agonist | m5-HT2A agonist | CXCR6 inh | EBI2 block | EBI2 antag conf | EBI2 agonist | bGal cs
CCOc1ccc(S(=O)(=O)N(C)c2ccc(OCC(=O)NCCc3ccc(OC)cc3)cc2)cc1 | -4 | 6 | -4 | -2 | -4 | 55* | 34 | 0 | -1
C[C@@H]1CN[C@@H](CCO)/C1=C\c1ccccc1 | / | -15 | / | 6 | -11 | -11 | / | / | /
COc1ccc(OCC(=O)N2CCN(c3nnc(-c4ccc(C)cc4)c4ccccc34)CC2)cc1 | 24 | 17 | 2 | 3 | -3 | 96* | 83* | -2 | -12
COc1ccc(N(C(=O)Cn2nnc(-c3ccc(Cl)cc3)n2)C(C(=O)NCC2CCCO2)c2ccncc2)cc1 (centres undefined) | 1 | 0 | -2 | 7 | 5 | 9 | / | / | /
CC(C)C[C@H](NC(=O)c1nc[nH]c1C(=O)NCc1ccc(CNC(=O)OC(C)(C)C)cc1)C(=O)OC(C)(C)C | -1 | 10 | -4 | 3 | 0 | 2 | / | / | /
CN(C)/C=N/c1ncc(C(=O)c2ccc(Cl)cc2)s1 | -12 | 0 | -1 | 2 | 2 | 3 | / | / | /
CCOC(=O)c1ccc(NC(=O)c2nc[nH]c2C(=O)N[C@@H](CC(C)C)C(=O)OC(C)(C)C)cc1 | -14 | 9 | 0 | 4 | -8 | -12 | / | / | /
O=S1(=O)CCN(Cc2ccccc2C(F)(F)F)CC1 | -2 | 0 | -4 | 7 | -10 | -5 | / | / | /
CSc1ccc(CN(C)C(=O)c2cc3ccccc3o2)cc1 | 19 | 9 | -3 | -1 | 4 | 50* | 12 | 0 | -11
CN1c2ccccc2C2(C)CCCC3=Cc4cccc([N+](=O)[O-])c4OC312 (centres undefined) | 15 | 28 | -4 | 1 | 13 | 41* | 0 | -1 | -11
CCn1c(SCC(N)=O)nc2sc3c(c2c1=O)CCCC3 | 11 | -4 | -3 | -5 | 1 | 3 | / | / | /
O=C(Nc1ccc2ccccc2c1)[C@@H]1C[C@H]1[C@@H](NP(=O)(c1ccccc1)c1ccccc1)c1ccccc1 | 11 | 4 | -6 | 1 | 6 | 59* | 11 | -1 | -13
CCOC(=O)N(C)c1c(CC)nc2c(OCc3ccc(Cl)cc3Cl)cccn12 | / | / | / | -8 | 11 | 45* | 77* | -1 | -7
Cc1ccc(-n2c(C)cc(/C=N/NC(N)=S)c2C)cc1 | 6 | 31 | -4 | 4 | 17 | 9 | / | / | /
COc1ccc(-n2nnnc2SCC(=O)Nc2cc(OC)c([N+](=O)[O-])cc2C)cc1 | 17 | -2 | -3 | 1 | 5 | 1 | / | / | /
O=C(/C=C/c1ccc(Br)cc1)N1CCN(c2cccc(C(F)(F)F)c2)CC1 | / | 19 | / | 0 | 3 | 94* | 81* | -1 | -12
CCC1CSC(Nc2ccc(C(=O)/C=C/c3ccc(Br)cc3)cc2)=N1 (centres undefined) | 9 | 15 | -5 | 7 | 3 | 61* | 55* | 1 | 1
O=C(/C=C/c1ccccc1)N1CCN(c2c(Cl)cccc2[N+](=O)[O-])CC1 | -2 | 15 | -2 | -5 | -4 | 95* | 91* | 2 | 2
Cc1ccc(NC(=O)CSCCc2ccccn2)nc1 | 12 | -2 | 2 | 0 | -1 | -3 | / | / | /
COc1ccc(C2c3ccc(O)cc3Oc3ncn4nc(-c5ccccn5)nc4c32)cc1 (centres undefined) | 25 | 9 | -4 | -4 | -9 | 47* | 18 | 0 | 6
COc1ccccc1N1CCN(CC(=O)c2c(C)n(C)c3ccccc23)CC1 | 6 | 11 | 8 | -6 | -25 | 4 | / | / | /
Cc1ccc(CNC(=O)c2ccc(N3CCc4ccccc43)c([N+](=O)[O-])c2)cc1 | 28 | 31 | -4 | -7 | 23 | 37* | 19 | -1 | -6
O=C(Cn1cc([N+](=O)[O-])cn1)NCC1CCCO1 (centres undefined) | 18 | -1 | -2 | 0 | -6 | -3 | / | / | /
COC(=O)c1ccc(COc2ccc(/C=C(\C#N)c3nc4ccccc4[nH]3)cc2OC)o1 | -22 | 11 | 6 | 0 | -1 | -9 | / | / | /
O=C(c1ccc(Cl)cc1)N1CCN(c2ccc(F)cc2)CC1 | -1 | -4 | 3 | 1 | 7 | 51* | 41 | 0 | 3
SMILES | APJ antag | CCR6 antag | APJ agonist | m5-HT2A agonist | CXCR6 inh | EBI2 block | EBI2 antag conf | EBI2 agonist | bGal cs
Cc1ccc(NC(=O)c2ccc(S(=O)(=O)N3CCCCC3)cc2)cc1 | 4 | 1 | -2 | -7 | -1 | 45* | 42 | 1 | -1
O=C(COc1ccccc1)N1CCN(c2ccc([N+](=O)[O-])c(N3CCCCC3)c2)CC1 | 2 | 19 | -3 | 0 | 1 | 50* | 20 | 0 | 12
O=C(NCc1cccs1)C(=O)NCC(c1ccco1)N1CCN(c2ccccc2F)CC1 (centres undefined) | 8 | 14 | -3 | 1 | -8 | 52* | 22 | 2 | 4
COc1ccccc1N1CCN(C(=O)CCN2C(=O)c3cccc4cccc(c34)C2=O)CC1 | 10 | 11 | 0 | -4 | 10 | 1 | / | / | /
CCOC(=O)C1CCN(C(=O)COc2ccc(Br)cc2)CC1 | -7 | 7 | -2 | 3 | -6 | 75* | 67* | 0 | -12
Cc1cccc(/C=N/N(CCO)C2=NS(=O)(=O)c3ccccc32)c1 | -35 | 20 | 1 | -6 | -7 | 3 | / | / | /
Cc1ccc(-c2nnc(N3CCN(C(=O)CN4C(=O)c5ccccc5C4=O)CC3)c3ccccc23)cc1 | -14 | 6 | 6 | -4 | -3 | 1 | / | / | /
Cc1ccc(OCC(O)CNS(=O)(=O)c2ccccc2C(=O)N2CCCCC2)cc1 (centres undefined) | 0 | 6 | -6 | 3 | -8 | 46* | 7 | -1 | -13
O=C(c1ccc(Cl)cc1)c1c[nH]c(C(=O)C(Cl)(Cl)Cl)c1 | 25 | 25 | -4 | 0 | -4 | 42* | 47 | 3 | 0
